Nine compounds from ChEMBL document CHEMBL1158842, “Antiproliferative triterpene saponins from Entada africana” (J Nat Prod, 2006) can be followed below.

Molecules are shown by their SMILES.

One assay has as its system WEHI-164. Description: Antiproliferative activity against mouse WEHI164 cells after 72 hrs by MTT conversion assay. It counts as functional, cell-based. In a few lines: (§1)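 Cells (3.4 × 10^4 per well) adhered 2 h at 37 °C, 5% CO2; medium replaced with fresh medium and 1:4 serial dilutions of test compound added, then incubated 72 h; 6-mercaptopurine serial dilutions in some experiments. Viability by MTT conversion, OD read at 620 nm; % dead cells = 100 − (OD treated/OD control) × 100.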
(Formazan colour is commonly taken as a measure of viable cells.)

For the next assay, the system named is HEK293. As to the kind of experiment: Antiproliferative activity against HEK293 cells after 72 hrs by MTT conversion assay. The class given is cell-based, Homo sapiens. The method, boiled down:
as §1

Another assay deals with J774.A1. Description: Antiproliferative activity against mouse J774A1 cells after 72 hrs by MTT conversion assay. It counts as cell-based. The following applies: J774.A1, 72 h. The method, boiled down:
as §1

Setting [1] is: Mus musculus, WEHI-164, 72 h, read-out: IC50.
The mark [2] stands for this setting: Homo sapiens, HEK293, 72 h, read-out: IC50.

With `C=C[C@](C)(O)CC/C=C(\C)C(=O)O[C@@H]1[C@@H](O)[C@H](O[C@H]2[C@H](O)[C@@H](COC(C)=O)O[C@@H](OC(=O)[C@]34C[C@H](O)C(C)(C)C[C@H]3C3=CC[C@@H]5[C@@]6(C)CC[C@H](O[C@@H]7O[C@H](CO[C@@H]8OC[C@H](O)[C@H](O[C@@H]9OC[C@@H](O)[C@H](O)[C@H]9O)[C@H]8O)[C@@H](O[C@@H]8O[C@H](CO)[C@@H](O)[C@H](O)[C@H]8O)[C@H](O)[C@H]7NC(C)=O)C(C)(C)[C@@H]6CC[C@@]5(C)[C@]3(C)C[C@H]4O)[C@@H]2O[C@@H]2OC[C@@H](O)[C@H](O[C@@H]3OC[C@](O)(CO)[C@H]3O)[C@H]2O)OC[C@H]1O`, the IC50 (commonly the concentration at which inhibition is half-maximal) in the assay with WEHI-164 (setting [1]) came out at 0.1 µM; in the assay with HEK293 (setting [2]), 0.25 µM; in the assay on J774.A1, 0.031 µM.
As for `CC(=O)N[C@H]1[C@H](O[C@H]2CC[C@]3(C)[C@H]4CC=C5[C@@H]6CC(C)(C)CC[C@]6(C(=O)O[C@@H]6O[C@H](COC(C)=O)[C@@H](O)[C@H](O[C@@H]7OC[C@@H](O)[C@H](O)[C@H]7O)[C@H]6O[C@@H]6OC[C@@H](O)[C@H](O[C@@H]7OC[C@](O)(CO)[C@H]7O)[C@H]6O)[C@H](O)C[C@@]5(C)[C@]4(C)CC[C@H]3C2(C)C)O[C@H](CO[C@@H]2OC[C@H](O)[C@H](O[C@@H]3OC[C@@H](O)[C@H](O)[C@H]3O)[C@H]2O)[C@@H](O[C@@H]2O[C@H](CO)[C@@H](O)[C@H](O)[C@H]2O)[C@@H]1O`, the IC50 result with WEHI-164 (wehi-164) was “Not Traceable”; in the assay with HEK293 (hek293), “Not Traceable”; in the assay on J774.A1, 2.9 µM.
Turning to `C=C[C@](C)(O)CC/C=C(\C)C(=O)O[C@@H]1[C@@H](O)[C@H](O[C@H]2[C@H](O)[C@@H](COC(C)=O)O[C@@H](OC(=O)[C@]34CCC(C)(C)C[C@H]3C3=CC[C@@H]5[C@@]6(C)CC[C@H](O[C@@H]7O[C@H](CO[C@@H]8OC[C@H](O)[C@H](O[C@@H]9OC[C@@H](O)[C@H](O)[C@H]9O)[C@H]8O)[C@@H](O[C@@H]8O[C@H](CO)[C@@H](O)[C@H](O)[C@H]8O)[C@H](O)[C@H]7NC(C)=O)C(C)(C)[C@@H]6CC[C@@]5(C)[C@]3(C)C[C@H]4O)[C@@H]2O[C@@H]2OC[C@@H](O)[C@H](O[C@@H]3OC[C@](O)(CO)[C@H]3O)[C@H]2O)OC[C@H]1O`, the figures for the IC50 in the assay on WEHI-164 (setting [1]), in the assay with HEK293 (setting [2]) and with J774.A1 were 0.49 µM, 0.27 µM and 0.52 µM, respectively.
For the compound `CC(=O)N[C@H]1[C@H](O[C@H]2CC[C@]3(C)[C@H]4CC=C5[C@@H]6CC(C)(C)CC[C@]6(C(=O)O[C@@H]6O[C@H](COC(C)=O)[C@@H](O)[C@H](O[C@@H]7OC[C@@H](O)[C@H](O)[C@H]7O)[C@H]6O[C@@H]6OC[C@@H](O)[C@H](O[C@@H]7OC[C@](O)(CO)[C@H]7O)[C@H]6O)[C@H](O)C[C@@]5(C)[C@]4(C)CC[C@H]3C2(C)C)O[C@H](CO[C@@H]2OC[C@H](O)[C@H](O[C@@H]3OC[C@H](O)[C@H](O)[C@H]3O)[C@H]2O)[C@@H](O[C@@H]2O[C@H](CO)[C@@H](O)[C@H](O)[C@H]2O)[C@@H]1O`, the 50% inhibitory concentration (IC50) result in the assay with WEHI-164 (wehi-164) is “Not Traceable”; in the assay on HEK293 (hek293), “Not Traceable”; with J774.A1 it was 3.1 µM.
`CC(=O)N[C@H]1[C@H](O[C@H]2CC[C@]3(C)[C@H]4CC=C5[C@@H]6CC(C)(C)CC[C@]6(C(=O)O[C@@H]6O[C@H](CO)[C@@H](O)[C@H](O[C@@H]7OC[C@@H](O)[C@H](O)[C@H]7O)[C@H]6O[C@@H]6OC[C@@H](O)[C@H](O[C@@H]7OC[C@](O)(CO)[C@H]7O)[C@H]6O)[C@H](O)C[C@@]5(C)[C@]4(C)CC[C@H]3C2(C)C)O[C@H](CO[C@@H]2OC[C@H](O)[C@H](O[C@@H]3OC[C@@H](O)[C@H](O)[C@H]3O)[C@H]2O)[C@@H](O[C@@H]2O[C@H](CO)[C@@H](O)[C@H](O)[C@H]2O)[C@@H]1O`: the half-maximal inhibitory concentration (IC50) result with WEHI-164 (wehi-164) was “Not Traceable”; in the assay with HEK293 (hek293) it was “Not Traceable”; with J774.A1, 1.2 µM.
For the compound `C=C[C@@](C)(O)CC/C=C(\C)C(=O)O[C@@H]1[C@@H](OC(=O)/C=C/c2ccccc2)[C@H](O[C@H]2[C@H](O)[C@@H](COC(C)=O)O[C@@H](OC(=O)[C@]34CCC(C)(C)C[C@H]3C3=CC[C@@H]5[C@@]6(C)CC[C@H](O[C@@H]7O[C@H](CO[C@@H]8OC[C@H](O)[C@H](O[C@@H]9OC[C@@H](O)[C@H](O)[C@H]9O)[C@H]8O)[C@@H](O[C@@H]8O[C@H](CO)[C@@H](O)[C@H](O)[C@H]8O)[C@H](O)[C@H]7NC(C)=O)C(C)(C)[C@@H]6CC[C@@]5(C)[C@]3(C)C[C@H]4O)[C@@H]2O[C@@H]2OC[C@@H](O)[C@H](O[C@@H]3OC[C@](O)(CO)[C@H]3O)[C@H]2O)OC[C@H]1O`, the IC50 with WEHI-164 (setting [1]) is 0.38 µM; in the assay with HEK293 (setting [2]), 0.36 µM; in the assay with J774.A1 it was 0.84 µM.
Taken in the same sequence, the figures for `CC(=O)N[C@H]1[C@H](O[C@H]2CC[C@]3(C)[C@H]4CC=C5[C@@H]6CC(C)(C)[C@@H](O)C[C@]6(C(=O)O[C@@H]6O[C@H](COC(C)=O)[C@@H](O)[C@H](O[C@@H]7OC[C@@H](O)[C@H](O)[C@H]7O)[C@H]6O[C@@H]6OC[C@@H](O)[C@H](O[C@@H]7OC[C@](O)(CO)[C@H]7O)[C@H]6O)[C@H](O)C[C@@]5(C)[C@]4(C)CC[C@H]3C2(C)C)O[C@H](CO[C@@H]2OC[C@H](O)[C@H](O[C@@H]3OC[C@@H](O)[C@H](O)[C@H]3O)[C@H]2O)[C@@H](O[C@@H]2O[C@H](CO)[C@@H](O)[C@H](O)[C@H]2O)[C@@H]1O` were 2 µM, 3.9 µM and 2.2 µM.
Taken in the same sequence, the figures for `C=C[C@@](C)(O)CC/C=C(\C)C(=O)O[C@@H]1[C@@H](OC(=O)/C=C/c2ccccc2)[C@H](O[C@H]2[C@H](O)[C@@H](COC(C)=O)O[C@@H](OC(=O)[C@]34C[C@H](O)C(C)(C)C[C@H]3C3=CC[C@@H]5[C@@]6(C)CC[C@H](O[C@@H]7O[C@H](CO[C@@H]8OC[C@H](O)[C@H](O[C@@H]9OC[C@H](O)[C@H](O)[C@H]9O)[C@H]8O)[C@@H](O[C@@H]8O[C@H](CO)[C@@H](O)[C@H](O)[C@H]8O)[C@H](O)[C@H]7NC(C)=O)C(C)(C)[C@@H]6CC[C@@]5(C)[C@]3(C)C[C@H]4O)[C@@H]2O[C@@H]2OC[C@@H](O)[C@H](O[C@@H]3OC[C@](O)(CO)[C@H]3O)[C@H]2O)OC[C@H]1O` were 2.7 µM, 2.8 µM and 3 µM.
The corresponding values for `CC(=O)N[C@H]1[C@H](O[C@H]2CC[C@]3(C)[C@H]4CC=C5[C@@H]6CC(C)(C)CC[C@]6(C(=O)O[C@@H]6O[C@H](COC(C)=O)[C@@H](O)[C@H](O[C@@H]7OC[C@@H](O)[C@H](O)[C@H]7OC(=O)/C=C/c7ccccc7)[C@H]6O[C@@H]6OC[C@@H](O)[C@H](O[C@@H]7OC[C@](O)(CO)[C@H]7O)[C@H]6O)[C@H](O)C[C@@]5(C)[C@]4(C)CC[C@H]3C2(C)C)O[C@H](CO[C@@H]2OC[C@H](O)[C@H](O[C@@H]3OC[C@@H](O)[C@H](O)[C@H]3O)[C@H]2O)[C@@H](O[C@@H]2O[C@H](CO)[C@@H](O)[C@H](O)[C@H]2O)[C@@H]1O` are 0.94 µM, 0.56 µM and 0.98 µM.
